Shown are actives, neighbours in structure and some others; about 12% of the full set was active somewhere.
Diaph act CS = counter-screen for diaphorase-based assays: diaphorase activators and chemical reducers; Diaphorase/resazurin coupled assay, resorufin fluorescence, 16 min; active compounds read high; 1 = vehicle wells, 0 = NADH-free wells; activation factor at 20 µM; 190,000 compounds, 0.005% hits; AID 1229;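 active means diaphorase activity raised at least twofold by the compound at 20 µM; inactive means activation factor below 2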
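Material: bacterial diaphorase enzyme (C. kluyveri); amount: enzyme 0.07 U/mL final; reagent: NADH substrate 0.114 mM plus resazurin dye 0.1 mM, final; doses: single compound dose of 20 µM, 1% DMSO final; timing: 16 min enzyme reaction, ambient temperature; measured by: fluorescence of resorufin, 544 nm excitation, 590 nm emission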
Diaphorase inh = counter-screen for diaphorase-based assays: diaphorase inhibitors and chemical oxidizers | AID 1217 | diaphorase resazurin-to-resorufin fluorescence, NADH, 16 min; bacterial (C. kluyveri) enzyme, not human | inhibition, % at 20 µM | 190,000 compounds, 0.69% hits;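 active means primary screen inhibition at 20 µM above a set limit, cut at about 50% in these data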;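 further: plate controls were DMSO with full reaction for no effect and wells lacking NADH for full effect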
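Assay system: diaphorase enzyme from Clostridium kluyveri. Quantity: enzyme working solution with 0.14 U/mL diaphorase. Schedule: reaction incubation of 16 min at room temperature. Technique: resorufin fluorescence, excitation 544 nm, emission 590 nm. Controls: No-NADH positive control and DMSO neutral control.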
ROMK primary = modulates human ROMK potassium channel activity; Tet-inducible ROMK, thallium flux fluorescence; actives lie on both sides; P48048; B-score at 10 µM; 130,000 compounds, 2% hits;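 active means signal ratio slope over the read window, or its plate-corrected B-score, at least 3 SD from the plate mean, either direction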;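 further: B-score of the F/F0 ratio slope over 7 to 12 s after thallium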
Target sequence (P48048 whole entry, looked up): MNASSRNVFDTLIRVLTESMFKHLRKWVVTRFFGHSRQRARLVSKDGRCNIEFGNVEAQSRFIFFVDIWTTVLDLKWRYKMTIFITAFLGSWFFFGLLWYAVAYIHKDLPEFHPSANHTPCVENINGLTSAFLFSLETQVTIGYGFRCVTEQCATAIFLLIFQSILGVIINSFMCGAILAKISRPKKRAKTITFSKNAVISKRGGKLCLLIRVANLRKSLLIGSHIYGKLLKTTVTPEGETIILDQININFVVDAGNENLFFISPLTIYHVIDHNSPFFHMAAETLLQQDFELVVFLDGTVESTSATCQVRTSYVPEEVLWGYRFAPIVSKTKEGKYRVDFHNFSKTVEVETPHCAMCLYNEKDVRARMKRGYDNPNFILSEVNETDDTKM
Lmaj promast = reduces viability of Leishmania major promastigotes; resazurin fluorescence viability; AID 1063; inhibition, % at 10 µM; 200,000 compounds, 9% hits; in the data active means inhibition above about 50%;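 further: promastigotes grown with compound for 44 hours at 28 °C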
WT yeast gro inh = growth inhibition of WT yeast, mitochondrial fusion screen; 190,000 compounds, 2.1% hits; inhibition, % at 10 µM; mitochondrial fusion phenotypic screen, WT strain; AID 1362; in the data active means inhibition above about 58%; tested in S. cerevisiae
Cl transport mod = KCC2 (human) Cl- transport modulation | B-score of Tl+ flux slope (higher = more flux/activation; lower = inhibition) at 10 µM | AID 1456 | 190,000 compounds, 2.2% hits | KCC2 cells, thallium flux FluoZin-2 fluorescence;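 active means thallium flux slope and its plate-corrected score both differing from the plate sample mean at a set confidence after two filtering rounds, in either direction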;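 further: slope of fluorescence scaled to starting intensity during 10 to 20 s after thallium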
* marks the source's active call; other numbers are inactive results; . = not tested or not shown.

SMILES	Diaph act CS	Diaphorase inh	ROMK primary	Lmaj promast	WT yeast gro inh	Cl transport mod
CCCCCCn1c(C(C)NC(=O)c2ccco2)nc2ccccc21 (stereo not given)	1	1	1	0	-6	-0.17
Cc1ccc(NC(=O)C(OC(=O)c2cc(C)oc2C)c2ccccc2)cc1 (stereo not given)	0.8	16	.	52*	23	0.72
O=C(C[n+]1cccc2ccccc21)c1ccc(NC(=O)c2ccccc2)cc1	1.2	-17	0.46	-1	17	0.1
CCOc1cc(/C=N/Nc2nc(-c3cccc(S(=O)(=O)N4CCCC4)c3)cs2)ccc1O	0.9	7	0.3	93*	0	1.1
O=C(NN1C(=O)C2C3c4ccccc4C(c4ccccc43)C2C1=O)c1ccc(Cl)cc1 (stereo not given)	0.8	25	-0.055	72*	17	0.8
N#Cc1ccc(OCCOCCNC2CCCC2)cc1	1	-4	-0.63	81*	-8	-0.91
O=C(CN1CCCCC1)Nc1cccc(Oc2ccccc2)c1	1.1	-9	-2.2	5	-16	0.42
Cn1c(SCC(=O)N2CCN(c3ccccc3)CC2)nnc1-c1c[nH]c2ccccc12	0.9	11	.	17	-1	.
O=C(Nc1cccnc1)c1cc(-c2ccco2)on1	0.9	6	0.29	-3	-3	.
CCCCN(C(C)=O)c1c(N)n(CCC)c(=O)n(CC(=O)Nc2cc(Cl)cc(Cl)c2)c1=O	1	0	0.26	-6	5	-0.46
Cc1cc(OCC(=O)N2CCOCC2)c(C(C)C)cc1Cl	0.9	10	.	80*	-12	.
CCN(CC)S(=O)(=O)c1cccc(N=NC2=C(O)CCCC2=O)c1	0.9	12	.	61*	-15	0.2
C=CCCC(=O)Nc1nc(C)c(-c2csc(Nc3cc(Cl)ccc3OC)n2)s1	0.8	21	.	33	38	0.2
O=C(NNc1ccccc1)C(CCO)C(=O)NNc1ccccc1	1	5	-0.054	76*	27	-0.16
CC1(C)CC2CC(C)(CN2C(=O)COC(=O)CNC(=O)c2ccc(Cl)c(Cl)c2)C1 (stereo not given)	0.9	5	0.18	-5	7	-0.58
COc1ccc(-n2cc(CNCCCn3ccnc3)c(-c3ccccc3Cl)n2)cc1	1.6	-62	-0.15	100*	8	0.0092
O=C(COc1ccc(Cl)cc1Cl)NCc1ccco1	0.8	17	-0.55	-4	-28	.
Cc1cccc(NC(=O)CN2C(=S)NC(C)(C)CC2C)c1 (stereo not given)	1	0	-0.94	54*	2	1.5
CN1/C(=C\C(=O)CSc2nnc(N)s2)C(C)(C)c2ccccc21	0.9	7	-0.68	38	4	-0.95
Cc1nc(CS(=O)(=O)c2ccc(Cl)cc2)sc1C(=O)O	.	.	.	.	.	0.39
CCCCCCNC(=O)CC(NS(=O)(=O)c1ccc(OC)cc1)C(C)C (stereo not given)	0.9	8	1.5	3	7	0.44
COc1cc(/C=C2\CCc3ccccc3C2=O)cc(OC)c1OC	0.9	11	-0.47	77*	-1	-3.4
CCOC(=O)c1cnc2ccccc2c1NCCc1ccc(OC)c(OC)c1	1	4	-2	23	24	-0.02
Fc1ccc(N2CCN(c3nc(CN4CCOCC4)nc4scc(-c5ccccc5)c34)CC2)cc1	0.8	18	0.012	67*	78*	0.055
COc1ccc(NC(=O)c2cc(-c3ccccc3)oc2C)cc1	0.9	13	.	56*	22	0.32
SMILES	Diaph act CS	Diaphorase inh	ROMK primary	Lmaj promast	WT yeast gro inh	Cl transport mod
Cc1[nH]n(-c2ccccc2)c(=O)c1N=Nc1ccc2c(c1)OCO2	1	2	.	-3	-11	-0.53
CNc1nc(N)c(C(=O)C23CC4CC(CC(C4)C2)C3)s1	0.8	16	-0.034	100*	-13	-0.23
Cc1noc(C)c1S(=O)(=O)N(CCc1ccccc1)Cc1ccccc1	0.8	17	.	11	70*	0.3
Cc1nnc2c3ccccc3c(-c3cccc4ccccc34)nn12	0.8	18	-0.42	9	11	.
COc1ccc(CC(=O)O/N=C(\N)c2ccccn2)cc1	.	.	.	.	.	1.2
CC(=O)c1cnn(-c2ccccc2)c1C	1	-3	-0.24	-8	-54	-0.26
COc1ccc(Br)cc1C1CC(=O)N2CN(C)CSC2=C1C#N (stereo not given)	0.6	43	.	0	-3	-1.8
CC(C)CNC(=S)NC1CCCC1	0.9	10	-0.99	-1	7	-0.73
N#CCn1c(CCl)nc2ccccc2c1=O	0.9	14	-0.047	84*	10	0.45
COc1ccc(Br)cc1/C=N/NC(=O)c1nc(-c2ccccc2)n2c1CCCCC2	0.9	14	-0.06	46	37	-2.6
Cc1nn(-c2ccccc2)c2nc3c(cc12)C(=O)CCC3	0.9	13	-0.64	0	0	0.54
Cc1nc2cc(NC(=O)C3COc4ccccc4O3)ccc2s1 (stereo not given)	1.1	-12	-0.59	0	43	0.33
CN(c1cccc(Cl)c1)S(=O)(=O)c1cccc(C(=O)Nc2ccc3c(c2)CCC3)c1	0.9	15	0.049	95*	-21	-0.77
CCOC(=O)c1c(NC(=O)CCN2CCOCC2)sc(C)c1-c1ccccc1	0.7	28	-0.1	52*	36	.
Cc1c(C(=O)N2CCCCC2)nnn1-c1nonc1N	0.9	10	0.88	-7	5	0.13
CN(CC(=O)Nc1ccccc1Br)Cc1nc2ccccc2c(=O)[nH]1	1	5	-0.27	-4	-8	-0.03
COc1ccc(S(=O)(=O)N2CCCCCC2)cc1NC(=O)Cc1cc(OC)c(OC)c(OC)c1	0.9	13	-0.79	100*	-13	0.022
CCc1nnc(NC(=O)CCC(=O)N2CCN(Cc3ccccc3)CC2)s1	0.9	7	-0.54	-3	38	.
O=C1CCCC2=C1C(c1ccc(Cl)cc1)C1C(=O)c3ccccc3C1=N2 (stereo not given)	0.8	24	.	57*	3	-2.7
COc1cccc(C2C(C(N)=O)=C(C)Nc3nc(-c4ccccc4Cl)nn32)c1 (stereo not given)	0.9	9	.	-2	8	-0.73
CCNC(=O)COc1cc(C)c(Cl)c(C)c1	1	5	-0.00097	-2	-3	0.14
CC(C)(C)c1ccc(-c2csc(NC(=O)CN3C(=O)NC4(CCCCC4)C3=O)n2)cc1	0.9	12	-0.069	99*	-18	0.45
NC(N)=N/N=C/c1ccc(Br)cc1	1	4	-1	100*	8	-0.23
